Assay results as given in PMC10606955 (Chemico-biological interactions, 2023).
Values joined by “and” are separate entries in the source; they are usually repeats but may differ in a detail not shown here. Equal entries are not always repeated. “Also recorded” adds a separate entry of the source.

Assays:
[1] = target: T1, carboxylesterase 1 (CES1) (Homo sapiens, UniProt P23141); test: Concentration response curves for inhibition of CES1; format: biochemical; conditions: 200 μM OST, CES1 S9; for IC50: read-out: IC50 (kratom alkaloids), alkaloid 0–128 μM, 1% DMSO
T1 sequence (P23141 18-567): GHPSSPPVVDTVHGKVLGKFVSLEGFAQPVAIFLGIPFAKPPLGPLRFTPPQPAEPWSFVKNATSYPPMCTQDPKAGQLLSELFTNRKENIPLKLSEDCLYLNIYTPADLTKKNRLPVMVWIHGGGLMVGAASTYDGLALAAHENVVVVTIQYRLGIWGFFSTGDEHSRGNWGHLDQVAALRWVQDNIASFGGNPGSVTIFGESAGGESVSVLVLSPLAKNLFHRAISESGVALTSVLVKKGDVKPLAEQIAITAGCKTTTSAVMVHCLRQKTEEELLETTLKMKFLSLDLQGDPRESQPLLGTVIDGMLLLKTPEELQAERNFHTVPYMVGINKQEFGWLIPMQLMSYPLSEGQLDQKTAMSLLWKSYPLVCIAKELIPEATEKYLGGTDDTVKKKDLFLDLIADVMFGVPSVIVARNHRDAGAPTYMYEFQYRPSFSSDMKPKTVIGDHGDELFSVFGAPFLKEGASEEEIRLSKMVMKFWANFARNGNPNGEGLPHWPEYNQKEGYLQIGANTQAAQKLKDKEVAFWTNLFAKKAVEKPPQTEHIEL
Outline: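 CES1 S9 (supernatant, 9000g, from sonicated Flp-In-293 cells expressing wild-type CES1) at 20 μg/mL in 50 mM phosphate buffer. Test compound at 0–128 μM, or extracts at 0–128 μg/mL, in 1% DMSO with 200 μM oseltamivir, 15 min at 37°C. Stopped with 4 volumes acetonitrile containing ritalinic acid internal standard. Oseltamivir carboxylate measured by LC-MS/MS and expressed relative to DMSO control; IC50 fitted by modified Hill equation.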

[2] = target: T1, carboxylesterase 1 (CES1); test: Time-dependent inhibition of CES1; format: biochemical; conditions: for Ratio of Preincubation to No Preincubation (IC50, alkaloids): 30 min preincubation; for IC50: mean ± S.E., 200 μM OST
[3] = target: T1, carboxylesterase 1 (CES1); test: Reversible inhibition kinetics of CES1; format: biochemical; conditions: for α (reversible inhibition type): 1 = noncompetitive, infinity = competitive, between = mixed-type; for α (reversible inhibition type) / Vmax: mean ± S.D.; for Vmax: OC formation, fit parameter, triplicate experiments; for type of reversible inhibition of CES1: from modified Michaelis-Menten model
[4] = human, 2g dose of kratom; cited from earlier work
[5] = Preincubation 30 min with CES1 S9

Compound | concentration dependence of CES1 inhibition [1] | Ratio of Preincubation to No Preincubation (IC50, alkaloids) [2] | IC50 ([2]; No preincubation) | IC50 [2, 5] | α (reversible inhibition type) [3] | Vmax [3] | type of reversible inhibition of CES1 [3] | type of reversible inhibition of CES1 ([3]; listed as Speciociliatine) | Cmax [4] | IC50 [1]
CC[C@@H]1CN2CCc3c([nH]c4cccc(OC)c34)[C@H]2C[C@@H]1/C(=C\OC)C(=O)OC [speciociliatine] | concentration-dependent reversible inhibition | 1.18 | 18.1 ± 4 µM | 21.4 ± 2.48 µM | 2.817 ± 1.666 | 210.5 ± 41.43 nmol/min/mg protein | mixed competitive-noncompetitive inhibitors | mixed-type reversible inhibitors; also recorded: mixed competitive-noncompetitive inhibition | 308 nM | 
corynantheidine | concentration-dependent reversible inhibition | 0.993 |  |  | 8.767 ± 2.734 |  | mixed-type reversible inhibitors; also recorded: mixed competitive-noncompetitive inhibition; also recorded: mixed competitive-noncompetitive inhibitors |  |  | 
CC[C@H]1CN2CCc3c([nH]c4cccc(OC)c34)[C@@H]2C[C@@H]1/C(=C\OC)C(=O)OC [speciogynine] | concentration-dependent reversible inhibition | 1.22 |  | 66.2 ± 29 µM |  |  |  |  |  | 54.3 µM
mitragynine | concentration-dependent reversible inhibition | 0.868 | 38.9 ± 16.3 µM | 33.8 ± 5.47 µM | ∞ | 224.2 ± 24.37 nmol/min/mg protein | purely competitive inhibitor; also recorded: pure competitive inhibition |  |  | 38.9 µM and < 50 µM
C=C[C@H]1CN2CCc3c([nH]c4cccc(OC)c34)[C@@H]2C[C@@H]1/C(=C\OC)C(=O)OC [paynantheine] | concentration-dependent reversible inhibition | 1.38 | 32.9 ± 7.2 µM | 45.6 ± 14.1 µM | 8.439 ± 6.336 | 232.2 ± 18.38 nmol/min/mg protein | mixed-type reversible inhibitors; also recorded: mixed competitive-noncompetitive inhibition; also recorded: mixed competitive-noncompetitive inhibitors |  |  | 32.9 µM and < 50 µM
